High-throughput results: PubChem BioAssay, The Scripps Research Institute Molecular Screening Center
Sampled rows, rich in hits. Any-hit rate of the full collection: about 4.5%.
TAAR1 agonist: human TAAR1 agonists, primary screen, Fluo-8 calcium fluorescence, CHO RD-HGA16 cells. Trace amine-associated receptor 1 (Homo sapiens), Q96RJ0. hit rate 0.99% among 360,000. vehicle wells 0%, saturating PEA agonist 100%. activation, % at 3 µM;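 active means activation above the mean activation of all test compounds in the run plus 3 SD, cut at about 38% in these data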
Target sequence (Q96RJ0 whole entry, looked up): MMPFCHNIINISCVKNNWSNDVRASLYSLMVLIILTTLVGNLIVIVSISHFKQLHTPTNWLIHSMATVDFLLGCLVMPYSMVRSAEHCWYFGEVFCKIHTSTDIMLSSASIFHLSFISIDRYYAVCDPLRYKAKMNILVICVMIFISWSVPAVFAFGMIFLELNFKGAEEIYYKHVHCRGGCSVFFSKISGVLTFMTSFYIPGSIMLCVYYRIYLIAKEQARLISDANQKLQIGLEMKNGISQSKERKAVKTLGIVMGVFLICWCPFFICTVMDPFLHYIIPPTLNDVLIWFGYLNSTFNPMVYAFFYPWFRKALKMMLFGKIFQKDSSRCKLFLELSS
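Signal – calcium-sensitive Fluo-8 signal, excitation 470-495, emission 515-575 nm · System – RD-HGA16 (CHO) cells co-expressing Gα16 and hTAAR1 · Incubation – 17-24 h seeding, 75 min 37 °C dye, 30 min RT · Compound dosing – 3 µM single concentration · Repeats – no replicates (n 1)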
OX1R antag-1: antagonists of human orexin 1 receptor (OX1R) | Orexin/Hypocretin receptor type 1 (Homo sapiens), O43613 | OX1R-expressing cells, FRET antagonist read-out | inhibition, % at 6.6 µM | hit rate 1.8% among 330,000 | AID 485270, 2010; in the data active means inhibition mostly above about 38%, no sharp cut-off; inactive means mostly below about 40%;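 further: 0% = agonist challenge alone and 100% = reference antagonist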
Target sequence (O43613 whole entry, looked up): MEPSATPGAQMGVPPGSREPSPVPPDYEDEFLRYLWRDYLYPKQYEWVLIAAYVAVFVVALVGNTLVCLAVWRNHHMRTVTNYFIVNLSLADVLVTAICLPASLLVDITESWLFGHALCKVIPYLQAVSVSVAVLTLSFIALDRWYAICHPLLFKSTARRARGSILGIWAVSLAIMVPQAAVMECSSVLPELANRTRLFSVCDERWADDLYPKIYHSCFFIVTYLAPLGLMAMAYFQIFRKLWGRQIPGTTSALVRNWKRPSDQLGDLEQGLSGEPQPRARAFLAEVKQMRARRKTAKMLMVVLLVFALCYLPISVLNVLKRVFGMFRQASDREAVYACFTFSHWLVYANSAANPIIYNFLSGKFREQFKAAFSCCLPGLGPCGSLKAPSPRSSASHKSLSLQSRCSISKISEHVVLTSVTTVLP
OX1R antag-2: OX1R (HCRTR1) antagonists, primary screen, fluorescence, CHO/OX1R cells, Fluo-8 calcium, orexin A; Fluo-8 calcium fluorescence; inhibition, % at 5 µM; AID 434989, 2010; hit rate 0.43% among 330,000; Orexin/Hypocretin receptor type 1 (Homo sapiens), O43613;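 active means inhibition above its plate's threshold, mean inhibition of all tested compounds on the plate plus 3 SD, cut at about 37% in these data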;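 further: 0% = orexin A challenge wells and 100% = SB-334867-A antagonist wells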
CHO parental Ca: ATP-evoked calcium signal inhibitors, parental CHO, primary screen, counter-screen for OX1R antagonist project, cell-based, fluorescence, Fluo-8 calcium dye | hit rate 0.63% among 330,000 | parental CHO-K1, ATP-induced calcium, Fluo-8 fluorescence | AID 463079, 2010 | inhibition, % at 5.6 µM;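 active means inhibition above that plate's mean sample inhibition plus 3 SD, cut at about 26% in these data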;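 further: 0% = ATP-challenged DMSO wells and 100% = DMSO wells without ATP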
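Material – parental CHO cells · Reagent – ATP stimulus · Compound – single nominal dose of 5.6 µM per compound · Detection – Fluo-8 fluorescence · Read-out basis – percent inhibition of calcium signal · Controls – ATP-challenged DMSO wells low, unchallenged DMSO wells high · Repeats – no replicates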
GPR7 antag: GPR7 receptor antagonists, primary screen, cell-based, fluorescence, single concentration; GPR7-expressing cells, fluorescence antagonist assay; inhibition, % at 4.4 µM; hit rate 1.1% among 290,000; in the data active means inhibition above about 16%, passing the limit was not always enough;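 further: cells stimulated with the agonist NPW; 0% = agonist with vehicle and 100% = vehicle without agonist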
TAAR1 antag: human TAAR1 antagonists, primary screen, Fluo-8 calcium fluorescence, CHO RD-HGA16 cells; Trace amine-associated receptor 1 (Homo sapiens), Q96RJ0; antagonist; inhibition, % at 3 µM; hit rate 1.5% among 360,000; AID 624466, 2012;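 active means inhibition above a per-plate cutoff, the mean inhibition of test compounds on that plate plus 3 SD, cut at about 49% in these data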;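 further: 0% = DMSO plus EC80 beta-PEA response and 100% = DMSO alone without agonist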
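Test system – hTAAR1-expressing CHO RD-HGA16 cells, Gα16-coupled · Reagent – β-PEA at EC80 concentration, post-compound challenge · Compound dosing – 3 µM, single point · Timing – 140 s kinetic read after compound, 140 s after agonist · Detection – Fluo-8 intracellular calcium dye fluorescence, real-time kinetic reads · Control set – DMSO and EC80 PEA controls · Repeats – n of 1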
GPR7 antag cf: GPR7 receptor antagonists, confirmation, cell-based, fluorescence, single concentration. hit rate 52% among 2,400. GPR7-expressing cells, calcium fluorescence antagonist mode. AID 1952, 2009. inhibition, % at 4.4 µM. shares compounds with GPR7 antag; in the data active means inhibition above about 24%;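 further: stimulated with the GPR7 agonist NPW; 0% = agonist plus vehicle and 100% = vehicle alone without agonist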
MCHR1 antag: MCHR1 antagonists in cells, counter-screen for GPR7 antagonist project, cell-based, fluorescence, human. shares compounds with GPR7 antag. MCHR1-expressing cells, fluorescence antagonist assay. inhibition, % at 4.4 µM. hit rate 62% among 2,400. AID 2148, 2009;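 further: 0% = vehicle with agonist and 100% = vehicle without agonist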
nonsel antag count: nonselective antagonists in TAAR1 counter-screen cells, counter-screen for hTAAR1 antagonist project, cell-based, fluorescence, calcium; shares compounds with TAAR1 antag; counterscreen cell line, antagonist mode; inhibition, % at 3 µM; hit rate 77% among 2,400; AID 651780, 2012;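 further: CHO-Ga16 host cells stimulated with ATP at an EC80 level; 0% = agonist EC80 plus vehicle and 100% = vehicle without agonist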
TAAR1 antag conf: human TAAR1 antagonists, retest of hits, confirmation, cell-based, fluorescence; shares compounds with TAAR1 antag; TAAR1-expressing cells, fluorescence antagonist read-out; inhibition, % at 3 µM; hit rate 40% among 2,400; in the data active means inhibition above about 49%;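 further: CHO-Ga16 host cells challenged with agonist PEA near its EC80; 0% = agonist at EC80 plus vehicle and 100% = vehicle with no agonist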
Ga16 ag counter-1: calcium activation in Ga16-expressing cells, counter-screen for TAAR1 antagonist project, cell-based, fluorescence; shares compounds with TAAR1 antag; agonist counterscreen; activation, % at 3 µM; hit rate 18% among 2,400; in the data active means activation above about 12%;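 further: 0% = vehicle wells and 100% = saturating stimulus response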
TAAR1 ag counter: TAAR1 activation by candidate antagonists – cell-based, fluorescence, counter-screen for TAAR1 antagonist project | shares compounds with TAAR1 antag | hTAAR1 cell line, agonist mode | activation, % at 3 µM | hit rate 2% among 2,400; in the data active means activation above about 37%;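 further: CHO cells stably expressing TAAR1 with calcium dye readout; 0% = DMSO vehicle and 100% = full agonist response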
TAAR1 ag confirm: human TAAR1 agonists, retest of hits, confirmation, Fluo-8 calcium fluorescence, CHO RD-HGA16 cells; hit rate 82% among 2,400; shares compounds with TAAR1 agonist; activation, % at 3 µM; scaled: DMSO 0%, maximal phenethylamine 100%;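 active means activation above a cutoff set at the run's mean compound activation plus 3 SD, cut at about 39% in these data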
Ga16 ag counter-2: nonselective calcium mobilization agonists, CHO-Ga16 cells, counter-screen for hTAAR1 agonist project, cell-based, fluorescence, CHO-Ga16 parental line; shares compounds with TAAR1 agonist; Fluo-8 calcium fluorescence; normalized to maximal ATP response, DMSO zero; activation, % at 3 µM; hit rate 50% among 2,400;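 active means activation above the run cutoff, the mean activation over all tested wells plus 3 SD, cut at about 12% in these data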;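 further: 0% = DMSO wells and 100% = maximal ATP response on the peak over basal ratio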
TAAR1 desensitize: TAAR1 desensitization by agonist hits, confirmation, counter-screen for TAAR1 agonist project, cell-based, fluorescence, tachyphylaxis; inhibition, % at 3 µM; shares compounds with TAAR1 agonist; CHO RD-HGA16 hTAAR1, Fluo-8 calcium, beta-PEA response inhibition; hit rate 46% among 2,400; AID 651951, 2012;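 active means inhibition above the run cutoff, the mean inhibition of all test compounds plus 3 SD, cut at about 49% in these data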;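 further: beta-PEA stimulus applied at its EC80; loss of beta-PEA calcium signal after compound pretreatment read as receptor desensitization; 0% = DMSO with beta-PEA at EC80 and 100% = DMSO alone without agonist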
Ga16 antag count: inhibition of ATP-evoked calcium response in CHO-Ga16 cells, counter-screen for TAAR1 agonist project, cell-based, fluorescence; CHO-Ga16 ATP-induced calcium, Fluo-8 fluorescence; shares compounds with TAAR1 agonist; hit rate 39% among 2,400; inhibition, % at 3 µM; AID 651952, 2012;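 active means inhibition above the plate's mean compound inhibition plus 3 SD, computed per plate, cut at about 22% in these data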;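 further: 0% = EC80 ATP with DMSO and 100% = DMSO wells without ATP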
The depositor's hits bear a star; nt = no result shown. Unless noted, no stated cut-off is given here; in the data, active means inhibition above about 22%; inactive means the rest.

SMILES	TAAR1 agonist	OX1R antag-1	OX1R antag-2	CHO parental Ca	GPR7 antag	TAAR1 antag	GPR7 antag cf	MCHR1 antag	nonsel antag count	TAAR1 antag conf	Ga16 ag counter-1	TAAR1 ag counter	others
COc1ccc(CCN(C)C(=O)Cn2c(=O)oc3ccccc32)cc1OC	0.8	20.5	-6.2	-1.0	-2.8	-13.2	nt	nt	nt	nt	nt	nt
Cc1ccccc1CN1CCc2c(OCC(=O)N3CCCc4ccccc43)cccc2C1=O	12.0	27.8	11.6	-2.5	22.2*	72.1*	30.6*	60.5*	40.6*	53.8*	10.7	7.9
Cc1cc(C)cc(NC(=O)Nc2ccc3c(c2)N(C)C(=O)CS3)c1	6.7	21.6	11.4	34.0*	25.2*	82.3*	29.5*	75.7*	42.8*	51.0*	11.4	6.5
OC(CNC1CCCC1)COc1ccc(-c2ccccc2)cc1 (stereo unspecified)	13.3	4.6	2.4	-3.3	2.9	0.5	nt	nt	nt	nt	nt	nt
c1cncc(-c2nc(NCC3CCCO3)c3ccccc3n2)c1 (stereo unspecified)	nt	30.5	-16.1	-3.8	5.0	nt	nt	nt	nt	nt	nt	nt
COc1cc(-c2n[nH]c(=S)n2/N=C/c2cccn2C)cc(OC)c1OC	138.4*	1.9	77.3*	29.3	79.8*	71.2*	88.2*	73.6*	nt	nt	nt	nt	TAAR1 ag confirm=139.0*;Ga16 ag counter-2=112.8*;TAAR1 desensitize=97.0*;Ga16 antag count=78.7*
COc1cc(OC)c(OC)cc1CCC(C)NCCC(c1ccccc1)c1ccccc1 (stereo unspecified)	51.8*	3.8	-21.0	-1.4	60.1*	23.3	54.9*	48.9*	nt	nt	nt	nt	TAAR1 ag confirm=48.4*;Ga16 ag counter-2=19.3*;TAAR1 desensitize=39.0;Ga16 antag count=24.7*
CCN1CCN(Cc2ccc(NC(=O)c3ccc(C)c(NC(=O)C(=O)c4c[nH]c5ccccc45)c3)cc2C(F)(F)F)CC1	20.7	46.1	8.5	22.1	35.9*	78.5*	60.9*	74.1*	45.8*	47.1	10.6	10.3
O=C(NC1CCCc2ccccc21)c1cccc(S(=O)(=O)N2CCN(c3ccccc3)CC2)c1 (stereo unspecified)	46.7*	4.4	16.6	-0.8	44.6*	-4.7	61.6*	43.5*	nt	nt	nt	nt	TAAR1 ag confirm=29.9;Ga16 ag counter-2=10.7;TAAR1 desensitize=25.9;Ga16 antag count=21.5*
O=C(COC(=O)/C=C/c1ccc(F)cc1)Nc1nnc(-c2ccccc2)o1	-1.8	10.0	-6.8	-9.7	nt	-2.5	nt	nt	nt	nt	nt	nt
O=C(Nc1nc(-c2ccccc2)cs1)c1ccccc1NS(=O)(=O)c1ccc(F)cc1	3.9	94.2*	63.5*	57.2*	23.9*	69.7*	41.8*	60.3*	57.6*	67.7*	10.4	3.7
CCCSc1ccc([C@@H]2[C@@H]3C(=O)N(CC)C(=O)[C@@H]3[C@]3(C(=O)OC)CCCCN23)cc1OC	0.6	6.6	-15.3	-39.3	nt	6.8	nt	nt	nt	nt	nt	nt
COc1ccc(N=Nc2nc(-c3ccccc3)c(-c3ccccc3)[nH]2)cc1	-1.5	18.6	-20.2	-17.7	-6.7	36.1	nt	nt	nt	nt	nt	nt
Cc1c(C(=O)N2CCN(Cc3ccc4c(c3)OCO4)CC2)sc2ncnc(N3CCN(c4ccccc4F)CC3)c12	4.5	8.5	-12.9	-12.2	75.2*	77.3*	54.5*	81.7*	34.2*	50.4*	8.1	5.3
N#CCCN(C(=O)COC(=O)C12CC3CC(CC(O)(C3)C1)C2)c1ccc(F)cc1	2.2	-4.7	-31.8	-1.1	nt	-2.4	nt	nt	nt	nt	nt	nt
Cc1ccc(S(=O)(=O)N2CCCCC2)cc1NC(=O)COC(=O)c1cccc(O)c1	3.3	nt	nt	nt	nt	0.9	nt	nt	nt	nt	nt	nt
COc1ccc(CCN2C(=S)N(C)C(=O)C2CC(=O)Nc2ccc(OC)cc2)cc1 (stereo unspecified)	12.8	6.3	-2.1	-10.9	4.8	26.0	nt	nt	nt	nt	nt	nt
COc1ccc(C(=O)NCN2CCN(c3ccccc3)CC2)cc1OC	2.6	2.0	-12.8	0.9	nt	10.2	nt	nt	nt	nt	nt	nt
O=C(COc1cccc(NC(=O)c2cccc([N+](=O)[O-])c2)c1)c1ccc(F)cc1	27.1	22.5	0.9	-0.1	29.1*	77.5*	35.3*	69.9*	38.5*	57.9*	12.2*	19.7
